# Assay results gathered from unrelated publications.
# Target: Calcium/calmodulin-dependent protein kinase type 1B (PNCK, Homo sapiens, UniProt Q6P2M8)
assay,setting,remaining binding [%],SMILES
binding,1 µM,81,c1cnn2ncc(-c3ccnc(N4CCC45COC5)n3)c2c1
"binding, competition with immobilised ligand",1 µM,61,O=C(NCCCN1CCOCC1)c1ccc(Nc2nccc(-c3cc4ccccc4s3)n2)cc1
binding,1 µM,100,COc1ccnn2ncc(-c3ccnc(N(C)C)n3)c12
"cell-free assay, competition with immobilised ligand",1 µM,77,CCCOc1ccc([C@H]2[C@H](C(=O)O)[C@@H](c3ccc4c(c3)OCO4)CN2CC(=O)Nc2c(CC)cccc2CC)cc1
"binding, competition with immobilised ligand",1 µM,87,O=C(NCC1CCOCC1)c1n[nH]cc1NC(=O)c1c(F)cccc1F
binding,1 µM,89,C[C@@H]1CCN(c2nccc(-c3cnn4ncccc34)n2)C1
"cell-free assay, competition with immobilised ligand",5 µM,100,FC(F)(F)Oc1cccc(-c2cnc3ccc(-c4ccncc4)nn23)c1
"binding, competition with immobilised ligand",1 µM,83,COc1cnc(Nc2cccc(S(N)(=O)=O)c2)nc1N1CCN(c2ccccc2)C(=O)C1
"cell-free assay, competition with immobilised ligand",1 µM,100,O=C(Nc1cnc(Oc2ccc(F)cc2)nc1)N1CCc2ncccc2[C@@H]1c1ccc(F)cc1
"binding, competition with immobilised ligand",1 µM,62,O=C(c1ccc(Nc2ncc(Cl)c(-c3cc4ccccc4s3)n2)cc1)N1CCC(N2CCCC2)CC1
"cell-free assay, competition with immobilised ligand",1 µM,90,N#CC1(c2ccccn2)CCN(Cc2cc(C(=O)N3CCCC3)c(=O)n3ccccc23)CC1
binding,1 µM,62,CN(C)c1nccc(-c2cnc3ncccn23)n1
"cell-free assay, competition with immobilised ligand",1 µM,85,CC1=C(C#N)C(c2ccc3c(c2)c(NC(=O)c2ccccc2C)nn3C)C(C#N)=C(C)N1
binding,1 µM,100,F[C@@H]1CCN(c2nccc(-c3cnn4ncccc34)n2)C1
"cell-free assay, competition with immobilised ligand",1 µM,56,O=c1nc(-c2ccccn2)sc2ccccc12
"binding, competition with immobilised ligand",1 µM,47,O=C(c1ccc(Nc2nccc(-c3cc4ccccc4s3)n2)cc1)N1CCC(N2CCCC2)CC1
binding,1 µM,100,N[C@@H]1CCN(c2nccc(-c3cnn4ncccc34)n2)C1
"cell-free assay, competition with immobilised ligand",1 µM,100,CNCc1ccccc1-c1csc([C@H](C)Nc2nc(C)nc3cc(OC)c(OC)cc23)c1
